According to ChEMBL document CHEMBL1145781, “Synthesis and structure-activity relationships of 5-amino-6-fluoro-1-[(1R,2S)-2-fluorocyclopropan-1-yl]-8-methylquinolonecarboxylic acid antibacterials having fluorinated 7-[(3R)-3-(1-aminocyclopropan-1-yl)pyrrolidin-1-yl] substituents” (J Med Chem, 2003):
Values after ≈ are worked out from the molar mass of the structure shown. *1 amine or outer side, *2 acyl side, *3 side chain or, on linkers, in order; H or OH if unused. Where a SMILES comes first, the peptide text is derived from it. Bridges are numbered along the chain shown (N, C = ends). [ ]: non-standard residue; d: D form. The star is where a group is joined. X1 = O=C1C[C@@H](C(=O)[*:2])N([*:1])C[C@H]1CS[C@@H]1CN2CCC1CC2; NMePhe(4-NMe2) = CN[C@@H](Cc1ccc(N(C)C)cc1)C(=O)O; Picolinoyl(3-OH) = O=C(c1ncccc1O)*; Phg = N[C@H](C(=O)O)c1ccccc1; dAbu = CC[C@@H](N)C(=O)O

Key:
Assay type in all cases: functional
[1] = test system: Klebsiella pneumoniae; assay: Antibacterial activity was determined against Klebsiella pneumoniae type II strain after incubation at 37 degrees C for 18 h
[2] = test system: Staphylococcus epidermidis; assay: Antibacterial activity was determined against Staphylococcus epidermis 56500 strain after incubation at 37 degrees C for 18 h
[3] = test system: Escherichia coli; assay: Antibacterial activity was determined against Escherichia coli NIHJ strain after incubation at 37 degrees C for 18 h
[4] = test system: Streptococcus pyogenes; assay: Antibacterial activity was determined against Streptococcus pyogenes G-36 strain after incubation at 37 degrees C for 18 h
[5] = test system: Streptococcus pneumoniae; assay: Antibacterial activity was determined against Streptococcus pneumoniae J-24 strain after incubation at 37 degrees C for 18 h
[6] = test system: Staphylococcus aureus; assay: Antibacterial activity was determined against Staphylococcus aureus FDA 209-P strain after incubation at 37 degrees C for 18 h
[7] = test system: Staphylococcus aureus; assay: Antibacterial activity was determined against clinically isolated Levofloxacin-methicillin resistant Staphylococcus aureus (LVFX-r MRSA) strains (74 strains)
[8] = test system: Enterococcus sp.; assay: Antibacterial activity was determined against clinically isolated vancomycin-A resistant enterococci (VRE) strains (33 strains)
[9] = test system: Streptococcus mitis; assay: Antibacterial activity was determined against Streptococcus mitis IID685 strain after incubation at 37 degrees C for 18 h
[10] = test system: Enterococcus faecalis; assay: Antibacterial activity was determined against Enterococcus faecalis ATCC 19433 strain after incubation at 37 degrees C for 18 h; conditions: ATCC 19433, 18 h
[11] = test system: Streptococcus pneumoniae; assay: Antibacterial activity was determined against clinically isolated penicillin resistant Streptococcus pneumoniae (PRSP) strains (50 strains)
[12] = test system: Pseudomonas aeruginosa; assay: Antibacterial activity was determined against Pseudomonas aeruginosa PAO1 strain after incubation at 37 degrees C for 18 h
[13] = test system: Enterococcus sp.; assay: Antibacterial activity was determined against clinically isolated vancomycin-B resistant enterococci (VRE) strains (10 strains)
[14] = test system: Enterococcus sp.; assay: Antibacterial activity was determined against clinically isolated vancomycin-B resistant Enterococci (VRE) strains (10 strains)
Summary of the method: (§1)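 Twofold broth microdilution in Mueller–Hinton broth, inoculum about 10^5 CFU per well. Plates incubated 18 h at 37 °C. MIC taken as the lowest concentration preventing visible growth. Organisms were clinical resistant Gram-positive isolates.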

[15] = test system: Enterococcus sp.; assay: Antibacterial activity was determined against clinically isolated vancomycin-A resistant Enterococci (VRE) strains (33 strains); summary of the method: as §1
[16] = test system: Staphylococcus aureus; assay: Antibacterial activity was determined against clinically isolated Levofloxacin-methicillin resistant Staphylococcus aureus (LVFX-r MRSA) strains (74 strains); Range= 0.5-128 ug/mL; summary of the method: as §1
[17] = test system: Streptococcus pneumoniae; assay: Antibacterial activity was determined against clinically isolated penicillin resistant Streptococcus pneumoniae (PRSP) strains (50 strains); Range= 1-4

Structure (SMILES) | MIC [1] | MIC [2] | MIC [3] | MIC [4] | MIC [5] | MIC [6] | MIC50 [7] | MIC90 [7] | MIC50 [8] | MIC90 [8] | MIC [9] | MIC [10] | MIC50 [11] | MIC90 [11] | MIC [12] | MIC50 [13] | MIC90 [13] | further results
COc1c(N2CCNC(C)C2)c(F)cc2c(=O)c(C(=O)O)cn(C3CC3)c12 (stereo unspecified) [GATIFLOXACIN] | 0.05 µg/mL (≈ 0.133 µM) | 0.2 µg/mL (≈ 0.533 µM) | 0.006 µg/mL (≈ 0.016 µM) | 0.39 µg/mL (≈ 1.04 µM) | 0.2 µg/mL (≈ 0.533 µM) | 0.05 µg/mL (≈ 0.133 µM) | 4 µg/mL (≈ 10.7 µM) | 32 µg/mL (≈ 85.2 µM) | 16 µg/mL (≈ 42.6 µM) | 32 µg/mL (≈ 85.2 µM) | 0.2 µg/mL (≈ 0.533 µM) | 0.39 µg/mL (≈ 1.04 µM) | 0.25 µg/mL (≈ 0.666 µM) | 0.25 µg/mL (≈ 0.666 µM) | 0.39 µg/mL (≈ 1.04 µM) | 2 µg/mL (≈ 5.33 µM) | 16 µg/mL (≈ 42.6 µM) | 
CO/N=C1\CN(c2nc3c(cc2F)c(=O)c(C(=O)O)cn3C2CC2)CC1CN (stereo unspecified) [GEMIFLOXACIN] |  |  |  |  |  |  | 2 µg/mL (≈ 5.14 µM) | 32 µg/mL (≈ 82.2 µM) |  |  |  |  | 0.03 µg/mL (≈ 0.077 µM) | 0.06 µg/mL (≈ 0.154 µM) |  |  |  | MIC50 [14]: 1 µg/mL (≈ 2.57 µM); MIC90 [14]: 2 µg/mL (≈ 5.14 µM); MIC50 [15]: 4 µg/mL (≈ 10.3 µM); MIC90 [15]: 32 µg/mL (≈ 82.2 µM)
C[C@H]1COc2c(N3CCN(C)CC3)c(F)cc3c(=O)c(C(=O)O)cn1c23.C[C@H]1COc2c(N3CCN(C)CC3)c(F)cc3c(=O)c(C(=O)O)cn1c23.O [LEVOFLOXACIN] |  |  |  |  |  |  |  |  |  |  |  |  |  |  |  |  |  | MIC [16]: 128 µg/mL
COc1c(N2C[C@@H]3CCCN[C@@H]3C2)c(F)cc2c(=O)c(C(=O)O)cn(C3CC3)c12 [MOXIFLOXACIN] | 0.025 µg/mL (≈ 0.0623 µM) | 0.1 µg/mL (≈ 0.249 µM) | ≤ 0.003 µg/mL | 0.2 µg/mL (≈ 0.498 µM) | 0.025 µg/mL (≈ 0.0623 µM) | 0.013 µg/mL (≈ 0.0324 µM) |  |  |  |  | 0.1 µg/mL (≈ 0.249 µM) | 0.2 µg/mL (≈ 0.498 µM) |  |  | 0.2 µg/mL (≈ 0.498 µM) |  |  | 
CC1(C)S[C@@H]2[C@H](NC(=O)Cc3ccccc3)C(=O)N2[C@H]1C(=O)O [PENICILLIN G] |  |  |  |  |  |  |  |  |  |  |  |  |  |  |  |  |  | MIC [17]: 4 µg/mL (≈ 12 µM)
CCN(CC)CCS(=O)(=O)[C@@H]1CCN2C(=O)c3coc(n3)CC(=O)C[C@H](O)/C=C(C)/C=C/CNC(=O)/C=C/[C@@H](C)[C@@H](C(C)C)OC(=O)[C@@H]12.CC[C@H]1NC(=O)[C@@H](NC(=O)c2ncccc2O)[C@@H](C)OC(=O)[C@H](c2ccccc2)NC(=O)[C@@H]2CC(=O)[C@H](CS[C@@H]3CN4CCC3CC4)CN2C(=O)[C@H](Cc2ccc(N(C)C)cc2)N(C)C(=O)[C@@H]2CCCN2C1=O [QUINUPRISTIN/DALFOPRISTIN] ({Picolinoyl(3-OH)}-T[dAbu]P[NMePhe(4-NMe2)][X1][Phg]; ester 1-C) |  |  |  |  |  |  | 0.5 µg/mL | 0.5 µg/mL | 0.5 µg/mL | 8 µg/mL |  |  | 1 µg/mL | 1 µg/mL |  | 0.5 µg/mL | 8 µg/mL | 
N[C@@H]1[C@H]2CN(c3nc4c(cc3F)c(=O)c(C(=O)O)cn4-c3ccc(F)cc3F)C[C@@H]12 [TROVAFLOXACIN] | 0.025 µg/mL (≈ 0.06 µM) | 0.05 µg/mL (≈ 0.12 µM) | ≤ 0.003 µg/mL | 0.2 µg/mL (≈ 0.48 µM) | 0.05 µg/mL (≈ 0.12 µM) | 0.013 µg/mL (≈ 0.0312 µM) |  |  |  |  | 0.1 µg/mL (≈ 0.24 µM) | 0.2 µg/mL (≈ 0.48 µM) |  |  | 0.2 µg/mL (≈ 0.48 µM) |  |  | 
CN[C@H](CC(C)C)C(=O)N[C@H]1C(=O)N[C@@H](CC(N)=O)C(=O)N[C@H]2C(=O)N[C@H]3C(=O)N[C@H](C(=O)N[C@H](C(=O)O)c4cc(O)cc(O)c4-c4cc3ccc4O)[C@H](O)c3ccc(c(Cl)c3)Oc3cc2cc(c3O[C@@H]2O[C@H](CO)[C@@H](O)[C@H](O)[C@H]2O[C@H]2C[C@](C)(N)[C@H](O)[C@H](C)O2)Oc2ccc(cc2Cl)[C@H]1O [VANCOMYCIN] |  |  |  |  |  |  | 1 µg/mL (≈ 0.69 µM) | 2 µg/mL (≈ 1.38 µM) | > 128 µg/mL | > 128 µg/mL |  |  | 0.5 µg/mL (≈ 0.345 µM) | 0.5 µg/mL (≈ 0.345 µM) |  | > 128 µg/mL | > 128 µg/mL | 
